Measurements reported in PMC3775715 (Chemistry & biology, 2012).

Tests used:
A549 cells = assay: Metabolomics of steady-state metabolite levels in A549 cells; type: cell-based, human; details: 24 hr, 0.5 uM for 9
recombinant PKM2 = recombinant PKM2 (Homo sapiens, UniProt P14618); assay: Biochemical activity assay against recombinant PKM2; details: for reactivation of PKM2 inhibited by phenylalanine: PKM2 preincubated with phenylalanine for 30 min
Summary of the method: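 Recombinant PKM2 was preincubated with phenylalanine for 30 min. Test compound or FBP was then added for 30 min, after which pyruvate kinase activity was measured.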

Sequence of recombinant PKM2 (P14618 whole entry): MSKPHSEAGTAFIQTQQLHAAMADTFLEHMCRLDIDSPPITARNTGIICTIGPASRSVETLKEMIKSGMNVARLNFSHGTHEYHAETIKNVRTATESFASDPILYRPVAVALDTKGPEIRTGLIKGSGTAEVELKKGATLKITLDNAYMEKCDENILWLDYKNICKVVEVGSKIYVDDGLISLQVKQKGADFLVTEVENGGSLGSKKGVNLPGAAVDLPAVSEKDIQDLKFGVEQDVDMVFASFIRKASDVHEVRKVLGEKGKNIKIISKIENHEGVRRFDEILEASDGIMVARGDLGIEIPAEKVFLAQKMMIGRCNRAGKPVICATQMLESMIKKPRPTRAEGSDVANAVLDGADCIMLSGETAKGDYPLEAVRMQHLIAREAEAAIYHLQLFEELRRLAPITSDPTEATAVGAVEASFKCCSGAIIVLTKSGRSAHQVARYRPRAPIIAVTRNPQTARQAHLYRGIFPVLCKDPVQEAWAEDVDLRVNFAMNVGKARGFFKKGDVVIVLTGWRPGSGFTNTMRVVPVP

change in potency for PKM2 inhibited with phenylalanine (recombinant PKM2; PKM2 inhibited with phenylalanine) | Structure (SMILES) | changes in steady-state metabolite levels (A549 cells) | reactivation of PKM2 inhibited by phenylalanine (recombinant PKM2)
 | CCCCS(=N)(=O)CC[C@H](N)C(=O)O (stereo partly shown) [BSO, buthionine sulfoxime] | induced robust changes in steady-state metabolite pools | 
 | O=C(COP(=O)(O)O)[C@@H](O)[C@H](O)[C@H](O)COP(=O)(O)O [FBP, fructose 1,6-bisphosphate] |  | partially reactivate PKM2 to the low basal level of activity
eight times loss in potency | N[C@@H](CO)C(=O)O [Serine, serine] |  | partially restore the activity of PKM2
